Test results as given in ChEMBL document CHEMBL3745659, “Synthesis and Characterization of 4,11-Diaminoanthra[2,3-b]furan-5,10-diones: Tumor Cell Apoptosis through tNOX-Modulated NAD(+)/NADH Ratio and SIRT1” (J Med Chem, 2015).
pIC50: −log10 of the molar value. Calls of active or inactive are those of the source. No cut-off for these calls is given here.

Columns and labels:
[1] = biological target: T1, Ecto-NOX disulfide-thiol exchanger 2 (Homo sapiens) (UniProt Q16206); test: Inhibition of tNOX in human AGS cells assessed as reduction in cell migration; assay type: cell-based
T1 sequence (whole entry): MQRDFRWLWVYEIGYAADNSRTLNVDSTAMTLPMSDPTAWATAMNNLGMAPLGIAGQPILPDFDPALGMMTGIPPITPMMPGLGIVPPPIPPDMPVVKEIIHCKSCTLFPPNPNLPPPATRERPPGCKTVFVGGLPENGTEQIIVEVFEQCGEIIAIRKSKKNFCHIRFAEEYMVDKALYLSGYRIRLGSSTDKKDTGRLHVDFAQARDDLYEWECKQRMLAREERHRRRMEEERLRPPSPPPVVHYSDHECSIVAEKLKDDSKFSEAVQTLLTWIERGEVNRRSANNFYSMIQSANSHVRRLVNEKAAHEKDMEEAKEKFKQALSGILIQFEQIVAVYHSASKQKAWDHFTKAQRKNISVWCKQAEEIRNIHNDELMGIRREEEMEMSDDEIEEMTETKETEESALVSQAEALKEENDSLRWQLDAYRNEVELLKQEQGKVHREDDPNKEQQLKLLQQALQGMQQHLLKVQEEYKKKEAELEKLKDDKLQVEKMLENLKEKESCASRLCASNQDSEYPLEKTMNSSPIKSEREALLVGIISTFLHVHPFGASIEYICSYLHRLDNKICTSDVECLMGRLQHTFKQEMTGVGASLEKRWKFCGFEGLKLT

[2] = test system: CCRF-CEM; test: Antiproliferative activity against human CEM cells after 72 hrs by MTT assay; assay type: functional, cell-based
[3] = test system: K562; test: Antiproliferative activity against human K562 cells after 72 hrs by MTT assay; assay type: functional, cell-based; conditions: K562, 72 h
[4] = Antiproliferative activity against human K562/4 cells after 72 hrs by MTT assay; assay type: functional, cell-based; conditions: K562/4, 72 h
[5] = biological target: T2, NAD-dependent protein deacetylase sirtuin-1 (Homo sapiens, UniProt Q96EB6); test: Inhibition of human recombinant SIRT1 deacetylase activity using Arg-His-Lys-Lys(epsilon-acetyl)-AMC as substrate incubated for 45 mins by fluorescence analysis
T2 sequence (Q96EB6 whole entry): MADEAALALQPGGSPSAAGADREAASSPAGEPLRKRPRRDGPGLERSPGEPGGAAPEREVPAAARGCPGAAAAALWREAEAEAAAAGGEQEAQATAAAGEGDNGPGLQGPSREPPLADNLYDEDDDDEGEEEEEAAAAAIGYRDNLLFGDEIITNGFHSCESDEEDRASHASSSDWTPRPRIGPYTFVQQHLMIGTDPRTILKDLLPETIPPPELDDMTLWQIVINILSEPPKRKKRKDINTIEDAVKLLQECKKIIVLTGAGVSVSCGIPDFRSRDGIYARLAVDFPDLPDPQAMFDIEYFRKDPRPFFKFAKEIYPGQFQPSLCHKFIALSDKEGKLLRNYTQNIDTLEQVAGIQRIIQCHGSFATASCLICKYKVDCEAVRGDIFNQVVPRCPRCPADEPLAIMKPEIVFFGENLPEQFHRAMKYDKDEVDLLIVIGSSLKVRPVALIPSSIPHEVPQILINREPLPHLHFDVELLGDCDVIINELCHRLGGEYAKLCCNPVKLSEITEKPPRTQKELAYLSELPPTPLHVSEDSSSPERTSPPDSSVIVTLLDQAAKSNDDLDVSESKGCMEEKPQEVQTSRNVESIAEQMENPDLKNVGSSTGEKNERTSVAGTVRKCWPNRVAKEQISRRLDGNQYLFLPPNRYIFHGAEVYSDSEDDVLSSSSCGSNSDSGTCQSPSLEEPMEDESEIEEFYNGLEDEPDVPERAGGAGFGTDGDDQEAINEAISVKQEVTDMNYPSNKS

[6] = test system: K562; test: Drug uptake in human K562 cells at 3 uM incubated for 2 hrs in presence of verapamil by flow cytometric analysis; assay type: ADME, cell-based; conditions: k562, 2 h
Summary of the method: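 K562 and K562/4 cells incubated 2 h with 3 µM compound; uptake measured by flow cytometry as ratios (arbitrary units) of mean fluorescence channels of the histograms; verapamil (10 µM), a Pgp transport blocker, added 30 min before compound where used.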

[7] = test system: AGS; test: Induction of apoptosis in human AGS cells assessed as necrotic cells at 0.05 uM after 24 hrs by annexin V-FITC staining-based flow cytometric analysis (Rvb=0.9%); assay type: functional
Summary of the method: (§1)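 AGS cells exposed to compound for 24 h; Annexin V-FITC staining and flow cytometry used to give percentage of apoptotic cells; mean ± S.E. from at least three independent experiments.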

[8] = test system: AGS; test: Induction of apoptosis in human AGS cells assessed as late apoptotic cells at 0.05 uM after 24 hrs by annexin V-FITC staining-based flow cytometric analysis (Rvb=0.3%); assay type: functional; summary of the method: as §1
[9] = test system: AGS; test: Induction of apoptosis in human AGS cells assessed as late apoptotic cells at 1 uM after 24 hrs by annexin V-FITC staining-based flow cytometric analysis (Rvb=0.3%); assay type: functional; summary of the method: as §1
[10] = test system: AGS; test: Induction of apoptosis in human AGS cells assessed as early apoptotic cells at 1 uM after 24 hrs by annexin V-FITC staining-based flow cytometric analysis (Rvb=7.2%); assay type: functional; summary of the method: as §1
[11] = test system: AGS; test: Induction of apoptosis in human AGS cells assessed as viable cells at 0.05 uM after 24 hrs by annexin V-FITC staining-based flow cytometric analysis (Rvb=91.5%); assay type: functional; conditions: read-out: Activity; summary of the method: as §1
[12] = test system: AGS; test: Induction of apoptosis in human AGS cells assessed as viable cells at 1 uM after 24 hrs by annexin V-FITC staining-based flow cytometric analysis (Rvb=91.5%); assay type: functional; conditions: read-out: Activity; summary of the method: as §1
[13] = test system: AGS; test: Downregulation of Bid protein level in human AGS cells after 24 hrs by Western blot analysis; assay type: functional, cell-based
[14] = test system: AGS; test: Increase in intracellular NAD+/NADH ratio in human AGS cells at 5 uM incubated for 5 mins; assay type: functional, cell-based
[15] = test system: Calf thymus DNA; test: Binding affinity to calf thymus double stranded DNA by spectrophotometric titration method; assay type: nucleic-acid assay; conditions: Bos taurus
Summary of the method: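 Absorption spectra of compound recorded while double-stranded DNA concentration was increased (spectrophotometric titration); extinction at absorption maxima 540 and 585 nm and band shift followed.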

[16] = test system: K562; test: Resistance index, ratio of IC50 for human K562/4 cells to IC50 for human K562 cells; assay type: functional
[17] = test system: AGS; test: Downregulation of SIRT1 protein level in human AGS cells at 1 and 5 uM after 24 after 24 hrs by Western blot analysis; assay type: functional, cell-based
[18] = test system: AGS; test: […] in human AGS cells assessed as upregulation of E-Cad after 24 hrs by Western blot analysis; assay type: functional, cell-based
[19] = test system: MRC5; test: Antiproliferative activity against human MRC5 cells after 72 hrs by cell impedance based study; conditions: MRC5, 72 h

inhibition [1]: Active
pIC50 [2]: 6.72
pIC50 [3]: 6.68
pIC50 [5]: 5.41
Drug uptake [6]: Active
Ka [15]: 2.5 ×10⁶ /M
Structure (SMILES): CNCCNc1c2c(c(NCCNC)c3occc13)C(=O)c1ccccc1C2=O
pIC50 [4]: 6.82
Activity [7]: 7.5%
Activity [8]: 0.7%
Activity [9]: 1.3%
Activity [10]: 21.6%
viability at 0.05 µM [11]: 78.9%
viability at 1 µM [12]: 61.6%
Activity [13]: Active
Activity [14]: inactive
Ratio IC50 [16]: 0.71
Activity [17]: Active
Activity [18]: Active
pIC50 [19]: 6.11
